Assay results pooled from the literature.
Compare with care: the assays were run in different laboratories.
Mode: inhibitor
KCNH2: Voltage-gated inwardly rectifying potassium channel KCNH2 (KCNH2, Homo sapiens, UniProt Q12809)
Dihydroorotate dehydrogenase, mitochondrial, putative: Dihydroorotate dehydrogenase, mitochondrial, putative (Plasmodium vivax, UniProt A5K1N1)
HDAC6: Protein deacetylase HDAC6 (HDAC6, Homo sapiens, UniProt Q9UBN7)

CN(C)C(=O)CN1CCN(c2cnc3c(cc(C(=O)NCc4ccc(Cl)cc4)c(=O)n3CC(=O)N3CC(C)(F)C3)n2)C1=O
IC50 (KCNH2; ion current; patch clamp): > 40000 nM

O=c1oc(-c2cccnc2)nc2ccccc12
IC50 (Prothrombin (F2, Homo sapiens, UniProt P00734); enzyme activity; absorbance; pH 7.4): ~970 nM

CCn1cc(C)c2c(C(O)c3ccc(Cl)c(F)c3)n(C)nc2c1=O (stereo not drawn)
IC50 (Dihydroorotate dehydrogenase, mitochondrial, putative; enzyme activity; absorbance): 9.8 nM

O=C(NO)c1cncc(OS(=O)(=O)Oc2ccc(C(F)(F)F)cc2)c1
IC50 (HDAC6; enzyme activity; fluorescence): 147 nM

Cc1cc(Nc2nccc(C)n2)cc(-c2cnc([C@@]3(O)CC[C@H](C(=O)NCCCNC(=O)CCc4ccc5n4[B-](F)(F)[N+]4=C(c6ccc[nH]6)C=CC4=C5)C(C)(C)C3)s2)c1
IC50 (Tyrosine-protein kinase SYK (SYK, Homo sapiens, UniProt P43405); enzyme activity; radiometric): 110 nM

CCOC(=O)c1nn(C)c(Cc2ccc(C(F)(F)F)nc2)c1C
IC50 (Dihydroorotate dehydrogenase, mitochondrial, putative; enzyme activity; absorbance): 88 nM

COc1ccc2c(C(=S)N(C)CC(=O)O)cccc2c1C(F)(F)F
IC50 (Aldo-keto reductase family 1 member B10 (AKR1B10, Homo sapiens, UniProt O60218); enzyme activity): 57 nM

CN(C)C(=O)c1cc2cnc(Nc3ccc(N4CCNCC4)cn3)nc2n1C1CCCC1
IC50 (3',5'-cyclic-AMP phosphodiesterase 4D (PDE4D, Homo sapiens, UniProt Q08499); enzyme activity; TR-FRET): > 10000 nM

Cn1nc2c(=O)n(C3CC3)ccc2c1[C@](O)(c1cnc(C(F)(F)F)c(Cl)c1)C(F)(F)F
IC50 (Dihydroorotate dehydrogenase, mitochondrial, putative; enzyme activity; absorbance): 19 nM

CC1(F)CN(C(=O)Cn2c(=O)c(C(=O)NCc3ccc(Cl)cc3)cc3nc(N4CCOC4=O)cnc32)C1
IC50 (KCNH2; ion current; patch clamp): 5620 nM

CC(C)c1cccc(OS(=O)(=O)Oc2cc(F)cc(C(=O)NO)c2)c1
IC50 (HDAC6; enzyme activity; fluorescence): 832 nM

COc1cc2c(cc1OC)CC(=O)N(CCCN(C)C[C@H]1Cc3cc(OC)c(OC)cc31)CC2
IC50 (Potassium/sodium hyperpolarization-activated cyclic nucleotide-gated channel 1 (Homo sapiens, UniProt O60741); ion current): 5400 nM

O=C(NO)c1cccc(OS(=O)(=O)Oc2ccc3ccccc3c2)c1
IC50 (HDAC6; enzyme activity; fluorescence): 91 nM

CC1(F)CN(C(=O)Cn2c(=O)c(C(=O)NCc3ccc(Cl)cc3)cc3nc(N4CCCC4=O)cnc32)C1
IC50 (KCNH2; ion current; patch clamp): > 40000 nM

Cc1cc(C(C)(C)C)ccc1OS(=O)(=O)Oc1cc(F)cc(C(=O)NO)c1
IC50 (HDAC6; enzyme activity; fluorescence): 3210 nM

CCn1ncc2c([C@](O)(c3ccc(C(F)(F)F)c(Cl)c3)C3CC3)n(C)nc2c1=O
IC50 (Dihydroorotate dehydrogenase, mitochondrial, putative; enzyme activity; absorbance): 5 nM

O=C(NO)c1cccc(OS(=O)(=O)Oc2ccc(-c3cccc(C(F)(F)F)c3)cc2)c1
IC50 (HDAC6; enzyme activity; fluorescence): 3100 nM

Cn1nc2c(=O)n(C3CC3)cnc2c1[C@](O)(c1cnc(C(F)(F)F)c(Cl)c1)C(F)(F)F
IC50 (Dihydroorotate dehydrogenase, mitochondrial, putative; enzyme activity; absorbance): 23 nM
